# Experimental data: ChEMBL document CHEMBL3997810, “A Novel Potent Anticancer Compound Optimized from a Natural Oridonin Scaffold Induces Apoptosis and Cell Cycle Arrest through the Mitochondrial Pathway” (J Med Chem, 2017)
# System: MCF7
# Experiment: Cell cycle arrest in human MCF7 cells assessed as accumulation at S phase at 0.25 uM after 48 hrs by propidium iodide staining based flow cytometry (reference value: 37.18%)
# Format: functional
# How it was run: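 MCF-7 cells, 5 × 10^4 per well, seeded overnight, then exposed to 0.125–1 μM compound, or DMSO, for 48 h. Ethanol-fixed (70%, −20 °C, 12 h) and stained with PI/RNase at 37 °C for 30 min. Phase distribution determined by flow cytometry.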
compound,measurement,value
C=C1C(=O)[C@]23[C@H](OC(=O)/C=C/c4ccccc4)[C@H]1CC[C@H]2[C@]12C=CCC(C)(C)[C@H]1[C@H](O)[C@]3(O)OC2,Activity,33.9%
